# Measured values reported in ChEMBL document CHEMBL5647689, “Functional role and therapeutic potential of the pim-1 kinase in colon carcinoma” (Neoplasia, 2013).
# Active and inactive are the calls of the source. The rule behind the calls is not given here.
# Key:
# HCT-116 [1] = experiment: Induction of apoptosis in siRNA-mediated Pim-1 knockout human HCT-116 cells assessed as increase in caspase 3/7 activity at 0.7 uM incubated for 72 hrs by Caspase-Glo 3/7 reagent based microplate reader analysis; format: functional, cell-based
# Method in brief: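 HCT-116 cells (1 x 10^3/well) were exposed to the inhibitor in IMDM/10% FCS for 72 h at 37°C. Caspase-3/7 was read by Caspase-Glo 3/7: substrate diluted 1:5 in serum-free medium, 1 h at room temperature in the dark, then luminescence. A WST-1 assay run in parallel on the same plate normalized for cell density.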
# HCT-116 [2] = experiment: Downregulation of p-p21 levels in human HCT-116 cells at 2 uM incubated for 24 hrs by Western blotting analysis; format: functional, cell-based
# Method in brief: (§1)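 HCT-116 lysates were made on ice in PBS with 1 mM EDTA, 1% NP-40, protease and phosphatase inhibitors, then sonicated and cleared by centrifugation. Protein was measured by DC assay. 40 µg ran on 10% SDS-PAGE and went onto PVDF (0.45 µm). Blocking used 5% milk/TBST; primary antibodies ran overnight at 4°C, then HRP secondaries for 1 h. Detection was ECL with densitometric quantitation of scanned bands.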
# LS174T = experiment: Antiproliferative activity against siRNA-mediated Pim-1 knockout human LS174T cells assessed as reduction in cell viability measured after 72 hrs; format: functional, cell-based; conditions: dose 0.13-130 µM
# Method in brief: (§2)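 HCT-116 (1 x 10^3/well) or LS174T (3 x 10^3/well) cells were grown in IMDM/10% FCS at 37°C, 5% CO2. The medium was replaced with IMDM/10% FCS containing the inhibitor at the indicated concentrations, and cells were kept 72 h at 37°C. Inhibitor stock was 20 mg/ml in DMSO, diluted in PBS or medium.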
# HCT-116 [3] = experiment: Downregulation of c-Myc levels in human HCT-116 cells at 2 uM incubated for 24 hrs by Western blotting analysis; format: functional, cell-based; method in brief: as §1
# HCT-116 [4] = experiment: Downregulation of E-cadherin levels in human HCT-116 cells at 2 uM incubated for 24 hrs by Western blotting analysis; format: functional, cell-based; method in brief: as §1
# HCT-116 [5] = experiment: Antiproliferative activity against siRNA-mediated Pim-1 knockout human HCT-116 cells assessed as reduction in cell viability measured after 72 hrs; format: functional, cell-based; conditions: dose 0.066-66 µM; method in brief: as §2
# HCT-116 [6] = experiment: Downregulation of pim-1 levels in human HCT-116 cells at 2 uM incubated for 24 hrs by Western blotting analysis; format: functional, cell-based; method in brief: as §1
# HCT-116 [7] = experiment: Downregulation of p-STAT3 levels at serine 727 residue in human HCT-116 cells at 2 uM incubated for 24 hrs by Western blotting analysis; format: functional, cell-based; method in brief: as §1
# HCT-116 [8] = experiment: Synergistic antitumor activity against human HCT-116 cells xenografted in athymic nude mouse assessed as tumor growth inhibition at 70 mg/kg, ip administered on day 3 to 4 measured after 14 days; format: functional; conditions: HCT-116, 336 h, time 14 day, read-out: TGI
# [9] = Toxicity in athymic nude mouse xenografted with human HCT-116 cells assessed as change in body weight at 40 mg/kg, ip administered twice a week measured after 14 days; format: organism-based; conditions: in vivo, 336 h, time 14 day
# HCT-116 [10] = experiment: Synergistic antitumor activity against PEI complexed siRNA-mediated Pim-1 knockout human HCT-116 cells xenografted in athymic nude mouse assessed as tumor growth inhibition at 70 mg/kg, ip administered on day 3 to 4 measured after 14 days; format: functional; conditions: HCT-116, 336 h, time 14 day, read-out: TGI
# HCT-116 [11] = experiment: Antiproliferative activity against siRNA-mediated Pim-1 knockout human HCT-116 cells assessed as increase in pim-1 mRNA levels measured after 24 hrs by q-PCR analysis; format: functional, cell-based; conditions: dose 1-3 µM
# Method in brief: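 HCT-116 cells seeded at 3.5 x 10^5 per six-well well under standard conditions, then exposed 24 h at 37°C to 1 or 3 µM in IMDM/10% FCS. Total RNA was extracted by phenol/chloroform, and Pim-1 mRNA was measured by SYBR Green qPCR run in parallel with actin. Levels were expressed as 2^CP(target)/2^CP(actin).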
# HCT-116 [12] = experiment: cells; conditions: Homo sapiens, HCT-116, 72 h
# [13] = Toxicity in athymic nude mouse xenografted with human HCT-116 cells assessed as change in body weight at 70 mg/kg, ip administered twice a week measured after 14 days; format: organism-based; conditions: in vivo, 336 h, time 14 day
# HCT-116 [14] = experiment: Synergistic antitumor activity against PEI complexed siRNA-mediated Pim-1 knockout human HCT-116 cells xenografted in athymic nude mouse assessed as tumor growth inhibition at 40 mg/kg, ip administered on day 3 to 4 measured after 14 days; format: functional; conditions: HCT-116, 336 h, time 14 day, read-out: TGI
# [15] = Toxicity in athymic nude mouse xenografted with human HCT-116 cells assessed as behavioural changes in at 70 mg/kg, ip administered twice a week measured after 14 days; format: organism-based; conditions: in vivo, 336 h, time 14 day
# [16] = Toxicity in athymic nude mouse xenografted with human HCT-116 cells assessed as behavioural changes in at 40 mg/kg, ip administered twice a week measured after 14 days; format: organism-based; conditions: in vivo, 336 h, time 14 day
# HCT-116 [17] = experiment: Antitumor activity against PEI complexed siRNA-mediated Pim-1 knockout human HCT-116 cells xenografted in athymic nude mouse assessed as increase in pim-1 levels in tumor at 40 to 70 mg/kg, ip administered on day 3 to 4 measured after 14 days by immunohistochemical staining based analysis; format: functional, organism-based; conditions: dose 40-70 mg/kg, time 14.0 day
# Method in brief: (§3)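 Nude mice (Foxn1nu, 6–8 weeks) carried s.c. HCT-116 flank tumours (1.5 x 10^6 cells) and were randomized at 40–50 mm3, n = 12 tumours/group. PEI F25-LMW-complexed siRNA (Pim-1 or control) was given at 10 µg i.p. every 2–3 days; 70 or 40 mg/kg in PBS was given i.p. every 3–4 days. Paraffin tumour sections were stained for Pim-1 and ranked 0–4.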
# HCT-116 [18] = experiment: cells; conditions: Homo sapiens, HCT-116, 72 h; remark: listed apart in the source
# HCT-116 [19] = experiment: Induction of apoptosis in siRNA-mediated Pim-1 knockout human HCT-116 cells assessed as fold increase in caspase 3/7 activity incubated for 72 hrs by Caspase-Glo 3/7 reagent based microplate reader analysis; format: functional
# Method in brief: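 HCT-116 cells, 5 x 10^2 per well, transfected with 20 nM siPim-1 […], held 72 h at 37°C. Caspase substrate diluted 1:5 in serum-free medium added for 1 h at room temperature in the dark; luminescence read. Signal normalized to a parallel WST-1 assay on the same plate. Means ± SEM.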
# HCT-116 [20] = experiment: Synergistic antitumor activity against PEI complexed siRNA treated human HCT-116 cells xenografted in athymic nude mouse assessed as tumor growth inhibition at 40 mg/kg, ip administered on day 3 to 4 measured after 14 days; format: functional; conditions: HCT-116, 336 h, time 14 day, read-out: TGI
# HCT-116 [21] = experiment: Induction of miR-15b mediated pim-1 expression in human HCT-116 cells assessed as increase in luciferase activity at 3 uM incubated for 72 hrs by luminometer analysis; format: functional, cell-based
# Method in brief: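 HCT-116 cells (3 x 10^4 per 24-well well) co-transfected via PEI F25-LMW with 125 ng pGL3 luciferase reporter carrying Pim-1 3′UTR, intact or miR-15b-seed-mutated. After 48 h, 1 or 3 µM in IMDM/10% FCS was added for 24 h at 37°C. Lysate was mixed with luciferase substrate and read on a luminometer.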
# [22] = Downregulation of miR-15b expression in human HCT-116 cells at 3 uM incubated for 24 hrs by […] analysis; format: functional
# HCT-116 [23] = experiment: Antitumor activity against PEI complexed siRNA-mediated luciferase knockout human HCT-116 cells xenografted in athymic nude mouse assessed as increase in pim-1 levels in tumor at 40 to 70 mg/kg, ip administered on day 3 to 4 measured after 14 days by immunohistochemical staining based analysis; format: functional, organism-based; conditions: dose 40-70 mg/kg, time 14.0 day; method in brief: as §3
# HCT-116 [24] = experiment: Induction of apoptosis in human HCT-116 cells assessed as fold increase in caspase 3/7 activity incubated for 72 hrs by Caspase-Glo 3/7 reagent based microplate reader analysis; format: functional
# HCT-116 [25] = experiment: Synergistic antitumor activity against PEI complexed siRNA-mediated luciferase knockout human HCT-116 cells xenografted in athymic nude mouse assessed as tumor growth inhibition at 70 mg/kg, ip administered on day 3 to 4 measured after 14 days; format: functional; conditions: HCT-116, 336 h, time 14 day, read-out: TGI
structure (smiles),measurement,setting,value
Cn1c2c(c3ccc(Cl)c(Cl)c31)C(C#N)C1(CCNCC1)NC2=O (stereo unspecified),Activity,HCT-116 [1],Active
same,Activity,HCT-116 [2],Active
same,Activity,LS174T,Dose-Dependent Effect
same,Activity,HCT-116 [3],Active
same,Activity,HCT-116 [4],Active
same,Activity,HCT-116 [5],Dose-Dependent Effect
same,Activity,HCT-116 [6],Active
same,Activity,HCT-116 [7],Active
O=c1[nH]cc(F)c(=O)[nH]1 [FLUOROURACIL],inhibition in vivo at 70 mg/kg,HCT-116 [8],~40%
same,Activity,[9],Non-Toxic
same,inhibition in vivo at 70 mg/kg,HCT-116 [10],~30%
same,Activity,HCT-116 [11],Dose-Dependent Effect
same,IC50,HCT-116 [12],3.2 µM
same,Activity,[13],Toxic
same,inhibition in vivo at 40 mg/kg,HCT-116 [14],~60%
same,Activity,[15],Toxic
same,Activity,[16],Non-Toxic
same,Activity,HCT-116 [17],Active
same,IC50,HCT-116 [18],10.1 µM
same,fold change (FC),HCT-116 [19],1.4
same,inhibition in vivo at 40 mg/kg,HCT-116 [20],~20%
same,Activity,HCT-116 [21],Active
same,Activity,[22],40%
same,Activity,HCT-116 [23],Active
same,fold change (FC),HCT-116 [24],~1.7
same,inhibition in vivo at 70 mg/kg,HCT-116 [25],~30%
